Source: ChEMBL document CHEMBL1148141, “New labdene iterpenes from Eupatorium glutinosum” (2002)
Values after ≈ are worked out from the molar mass of the structure shown. Active and inactive are the calls of the source. The rule behind the calls is not given here.

Experiments:
Staphylococcus aureus [1] = assay: Antibacterial activity against Staphylococcus aureus IAM 1011 at 10 ug/disk after 18 hrs by agar overlay method; format: functional, organism-based
Summary of the method: (§1)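 Agar overlay: bacteria grown in nutrient broth (50-100 µL) mixed into 3 mL melted 0.7% soft nutrient agar at 40 °C, poured over 20 mL 1.5% nutrient agar plates; 10 µL sample deposited on solidified agar; inhibition zone diameter read after 18 h at 37 °C. Methanol as solvent control.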

Escherichia coli [2] = assay: Antibacterial activity against Escherichia coli IAM 1268 by two fold dilution method; format: functional
Pseudomonas aeruginosa [3] = assay: Antibacterial activity against Pseudomonas aeruginosa IAM 1275 by two fold dilution method; format: functional
Pseudomonas aeruginosa [4] = assay: Antibacterial activity against Pseudomonas aeruginosa IAM 1275 at 10 ug/disk after 18 hrs by agar overlay method; format: functional, organism-based; summary of the method: as §1
Staphylococcus aureus [5] = assay: Antibacterial activity against Staphylococcus aureus IAM 1011 by two fold dilution method; format: functional
Escherichia coli [6] = assay: Antibacterial activity against Escherichia coli IAM 1268 at 10 ug/disk after 18 hrs by agar overlay method; format: functional, organism-based; summary of the method: as §1
Bacillus cereus [7] = assay: Antibacterial activity against Bacillus cereus IAM 1069 by two fold dilution method; format: functional
Bacillus cereus [8] = assay: Antibacterial activity against Bacillus cereus IAM 1069 at 10 ug/disk after 18 hrs by agar overlay method; format: functional, organism-based; summary of the method: as §1
CCRF S-180 = assay: Cytotoxicity against mouse S180 cells by MTT assay; format: functional, cell-based

CC(CCO)CC[C@@H]1C(C(=O)O)=CC[C@@H]2C(C)(C)[C@H](O)CC[C@@]12C (some centres not stated)
Activity (Staphylococcus aureus [1]): Active
MIC (Escherichia coli [2]): 128 µg/mL (≈ 378 µM)
MIC (Pseudomonas aeruginosa [3]): 64 µg/mL (≈ 189 µM)
Activity (Pseudomonas aeruginosa [4]): Active
MIC (Staphylococcus aureus [5]): 256 µg/mL (≈ 756 µM)
Activity (Escherichia coli [6]): Active
MIC (Bacillus cereus [7]): 128 µg/mL (≈ 378 µM)
Activity (Bacillus cereus [8]): Active
Activity (CCRF S-180): inactive

CC(CCO)CC[C@@H]1C(C(=O)O)=CC[C@@H]2C(C)(C)[C@H](O[C@@H]3O[C@H](CO)[C@@H](O)[C@H](O)[C@H]3O)CC[C@@]12C (some centres not stated)
MIC (Escherichia coli [2]): 128 µg/mL (≈ 256 µM)
MIC (Pseudomonas aeruginosa [3]): 256 µg/mL (≈ 511 µM)
Activity (CCRF S-180): inactive
